Source: publication PMC5474308 (Biochimica et biophysica acta, 2015)
Where two headings read alike, the source gives them in different places. Blank lines part the entries; values can stand above or below the molecule they belong to. Ends that are not written are not given here.

What was measured:
[1] = tested on: PAK2 (pT402) in pancreatic acini; assay: Effect of post-receptor stimulants on T402 PAK2 phosphorylation; type: cell-based, rat; details: 1 μM each, 5 min
[2] = tested on: PAK2 (pT402) in pancreatic acini; type: cell-based, rat
[3] = tested on: PAK2 (pT402) in pancreatic acini; type: cell-based, rat; details: for PAK2 inhibition: IPA-3 40 μM, 15 min
[4] = tested on: ERK1/2 (p42/44) in pancreatic acini; assay: Effect of PAK2 inhibition on ERK1/2; type: cell-based, rat
[5] = tested on: rat pancreatic acinar cells (amylase release); assay: Effect of PAK2 inhibition on amylase release; type: cell-based; details: for Amylase secretion (% total), inhibitor with CCK 0.01 nM: 40 μM inhibitor/analogue + CCK 0.01 nM, CCK alone 11.9 ± 2.2; for Amylase secretion (% total), inhibitor with CCK 0.01 nM / Amylase secretion (% total), inhibitor with CCK 0.1 nM / Amylase secretion (% total), inhibitor with bombesin / Amylase secretion (% total), inhibitor without secretagogue / Amylase secretion (% total), no inhibitor: 30 min; for Amylase secretion (% total), inhibitor with CCK 0.1 nM: 40 μM inhibitor/analogue + CCK 0.1 nM, CCK alone 15.7 ± 0.4; for Amylase secretion (% total), inhibitor with bombesin: 40 μM inhibitor/analogue + bombesin 10 nM, bombesin alone 15.2 ± 0.8; for Amylase secretion (% total), inhibitor without secretagogue: 40 μM inhibitor/analogue, no secretagogue; for Amylase secretion (% total), no inhibitor: 5–10 experiments, untreated 3.8 ± 0.3, p<0.05 vs control
In short: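 Secretagogues were CCK (0.01 or 0.1 nM) or bombesin (10 nM). Amylase released over a 30 min incubation was measured with Phadebas reagent and expressed as % of total cellular amylase. Means of 5–10 experiments.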

[6] = tested on: PAK2 (pT402) in pancreatic acini; assay: PAK2 T402 phosphorylation after stimulation by secretagogues and growth factors; type: cell-based, rat; details: for PAK2 activation (abstract, words): rat pancreatic acini; for effect on phosphorylation of (T402) PAK2: VIP 10 nM, secretin 10 nM, endothelin 1 10 nM, 1 min; for T402 PAK2 phosphorylation by growth factors, % of control: EGF 10 nM 5 min, bFGF 100 ng/ml 5 min, PDGF 100 ng/ml 10 min (p<0.05), insulin 1 μM 10 min (p=0.08), 5 independent experiments; for effect of growth factors on PAK2 threonine 402 phosphorylation: IGF-1 100 nM 10 min, HGF 1 nM 10 min, insulin 1 μM 10 min
[7] = tested on: PAK2 (pT402) in pancreatic acini; assay: Dose-response effect of CCK and CCK-JMV on T402 PAK2 phosphorylation; type: cell-based, rat; details: 3 min
In short: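 Rat pancreatic acini were dispersed by collagenase and pre-incubated 2 h at 37 °C in HEPES-buffered (pH 7.45) standard incubation solution. They were then exposed for 3 min to graded concentrations of CCK or the test peptide, and lysed. Read-out was pT402 PAK2 western blot with total PAK2 as loading control, by chemiluminescence densitometry. Values are % of 100 nM CCK response; n=5; EC50 by curve fitting.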

[8] = tested on: PAK2 (pT402) in pancreatic acini; assay: Time course of CCK and EGF stimulation of PAK2 T402 phosphorylation; type: cell-based, rat; details: for T402 PAK2 phosphorylation at 1 minute: 1 min; for T402 PAK2 phosphorylation at 1 minute / duration of increase in phospho-T402 PAK2 / time of maximum T402 PAK2 phosphorylation: CCK 100 nM or EGF 10 nM
[9] = tested on: CCK1 / CCK2 receptors in pancreatic acini (pT402 PAK2); type: cell-based, rat; details: gastrin (CCKB agonist) 10 nM, A71378 (CCKA receptor agonist) 30 nM, 1 min

Molecule: CNc1ccc2oc(C[C@H]3O[C@@]4(CC[C@H]3C)O[C@H]([C@H](C)C(=O)c3ccc[nH]3)[C@H](C)C[C@H]4C)nc2c1C(=O)O [A23187]
effect on PAK2 phosphorylation [1]: have no effect on PAK2

Molecule: CN(C)CCCn1cc(C2=C(c3c[nH]c4ccccc34)C(=O)NC2=O)c2ccccc21 [GFX]
TPA-induced pT402 PAK2 phosphorylation after pretreatment ([2]; pretreatment GF109203X 5 μM 1 h, then TPA 1 μM 5 min, TPA alone 319±45): 100±26 % of control

PAK2 inhibition [3]: 70%
PAK2 inhibition ([3]; listed as IPA3): approximately 70%
basal pT402 PAK2 phosphorylation with inhibitor ([3]; PP2 10 μM 1 h or IPA-3 40 μM 15 min, no stimulant): 32±6 % of control
effect on CCK-activation of PAK2 (abstract, words) ([3]; rat pancreatic acini): partially inhibited
Molecule: Oc1ccc2ccccc2c1SSc1c(O)ccc2ccccc12 [IPA-3, 1,1′-Dithiodi-2-naphthtol]
CCK induced phosphorylation of p42/44 with inhibitor ([4]; IPA-3 40 μM, then CCK 0.3 nM, p<0.05): 64±4 % of CCK 0.3 nM alone
effect on CCK-induced ERK1/2 activation (abstract, words) ([4]; rat pancreatic acini): reduced
reduction of bombesin-induced increase in amylase release ([5]; 40 μM IPA3, bombesin 10 nM): 55 % of the maximal bombesin-induced stimulation
reduction of CCK-induced increase in amylase release ([5]; 40 μM IPA3, both concentrations of CCK (0.01, 0.1 nM)): 63 % of maximal CCK stimulation
Amylase secretion (% total), inhibitor with CCK 0.01 nM [5]: 7.5 ± 1.3ˆ % total
Amylase secretion (% total), inhibitor with CCK 0.1 nM [5]: 9.6 ± 0.6ˆ % total
Amylase secretion (% total), inhibitor with bombesin [5]: 10.3± 0.9ˆ % total
Amylase secretion (% total), inhibitor without secretagogue [5]: 5.2 ± 0.5 % total
effect on amylase release induced by CCK or bombesin (abstract, words) ([5]; rat pancreatic acini): reduced

Molecule: Oc1ccc2cc(SSc3ccc4cc(O)ccc4c3)ccc2c1 [Pir 3,5, 6,6′-Dithiodi-2-naphthtol]
Amylase secretion (% total), inhibitor with CCK 0.01 nM [5]: 12.6 ± 0.8 % total
Amylase secretion (% total), inhibitor with CCK 0.1 nM [5]: 14.7± 1.0 % total
Amylase secretion (% total), inhibitor with bombesin [5]: 14.4 ± 1.2 % total
Amylase secretion (% total), inhibitor without secretagogue [5]: 4.3 ± 0.9 % total
effect on stimulated enzyme secretion ([5]; Pir3,5 40 μM, CCK or bombesin): had no effect on stimulated enzyme secretion

Molecule: CCCCCCCCCCCCCC(=O)O[C@@H]1[C@@H](C)[C@@]2(O)[C@@H](C=C(CO)C[C@]3(O)C(=O)C(C)=C[C@@H]23)[C@@H]2C(C)(C)[C@]12OC(C)=O [TPA, 12-O-tetradecanoylphorbol-13-acetate]
PAK2 activation (abstract, words) [6]: activated

Molecule: C[N+](C)(C)CCOC(N)=O [carbachol]
PAK2 activation (abstract, words) [6]: activated

Molecule: COOH-terminal octapeptide of cholecystokinin [CCK]
PAK2 activation (abstract, words) [6]: activated
maximal stimulation of T402 PAK2 phosphorylation ([7]; 100 nM CCK): 452±70 % of control
concentration at which increase in T402 PAK2 phosphorylation is detectable [7]: 10 pM
concentration of maximal stimulation of T402 PAK2 phosphorylation [7]: 100 nM
T402 PAK2 phosphorylation at 1 minute ([8]; mean ± S.E. of 5 experiments): 275±17 % of control
T402 PAK2 phosphorylation at 3 min ([8]; 3 min, CCK 100 nM, mean ± S.E. of 5 experiments, p<0.05): 298±26 % of control
duration of increase in phospho-T402 PAK2 [8]: over 15 min
time of maximum T402 PAK2 phosphorylation [8]: 3 min
subsequent partial decrease of PAK2 activation after rapid increase ([8]; CCK 100 nM, sustained over time): 40%
PKC-independent activation of PAK2 that was also PLC-independent ([2]; CCK1 receptor stimulation): 40%
increase in amylase release ([5]; 0.01 nM CCK): 313±57%
increase in amylase release ([5]; 0.1 nM CCK): 413±11%
Amylase secretion (% total), no inhibitor ([5]; CCK 0.01 nM): 11.9 ± 2.2 % total
Amylase secretion (% total), no inhibitor ([5]; CCK 0.1 nM): 15.7 ± 0.4 % total

Molecule: Endothelin-1: interacts with ET-1 and ET-3 receptors in the pancreatic acinar cell (CSCSSLMDKECVYFCHLDIIW; ends and bridges not checked; cysteine pairing not given here; UniProt P05305 53-73, looked up)
effect on phosphorylation of (T402) PAK2 [6]: did not produce any effect upon T402 PAK2 phosphorylation

Molecule: Epidermal growth factor [EGF]
T402 PAK2 phosphorylation by growth factors, % of control [6]: 195±28 of control
PAK2 activation (abstract, words) [6]: activated
T402 PAK2 phosphorylation at 1 minute ([8]; mean ± S.E. of 5 experiments): 300±30 % of control
duration of increase in phospho-T402 PAK2 [8]: ≤ 3 min
time of maximum T402 PAK2 phosphorylation [8]: 1 min

Molecule: Insulin: pancreatic growth factor
T402 PAK2 phosphorylation by growth factors, % of control [6]: 210±44 of control
effect of growth factors on PAK2 threonine 402 phosphorylation [6]: did not quite reach statistical significance

Molecule: basic fibroblast growth factor [bFGF]
T402 PAK2 phosphorylation by growth factors, % of control [6]: 228±37 of control
PAK2 activation (abstract, words) [6]: activated

Molecule: bombesin: pancreatic secretagogue that activates phospholipase C
PAK2 activation (abstract, words) [6]: activated
Amylase secretion (% total), no inhibitor ([5]; bombesin 10 nM): 15.2 ± 0.8 % total

Molecule: gastrin
effect of selective receptor agonist on pT402 PAK2 phosphorylation [9]: did not produce any increase in pT402 PAK2 phosphorylation

Molecule: hepatocyte growth factor [HGF]
effect of growth factors on PAK2 threonine 402 phosphorylation [6]: had no effect

Molecule: insulin-like growth factor 1 [IGF-1]
effect of growth factors on PAK2 threonine 402 phosphorylation [6]: had no effect

Molecule: platelet-derived growth factor [PDGF]
T402 PAK2 phosphorylation by growth factors, % of control [6]: 240±44 of control
PAK2 activation (abstract, words) [6]: activated

Molecule: secretin: gastrointestinal hormone activating adenylate cyclase
effect on phosphorylation of (T402) PAK2 [6]: did not increase phosphorylation of (T402) PAK2

Molecule: vasoactive intestinal peptide (HSDAVFTDNYTRLRKQMAVKKYLNSILN; ends and bridges not checked; UniProt P01282 125-152, looked up) [VIP]
effect on phosphorylation of (T402) PAK2 [6]: did not increase phosphorylation of (T402) PAK2
